Results on 14 compounds are retold here after ChEMBL document CHEMBL1782043, “Synthesis and antileishmanial activity of novel 5-(5-nitrofuran-2-y1)-1,3,4-thiadiazoles with piperazinyl-linked benzamidine substituents” (Eur J Med Chem, 2011).

Calls of active or inactive are those of the source. No cut-off for these calls is given here. Bounds are passed on as bounds.

The test system of data set [1] is Leishmania major. Description: Antileishmanial activity against promastigotes form of Leishmania major MRHO/IR/75/ER after 24 hrs by MTT assay. In kind it is functional, organism-based. The method in brief:
(§1)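 Log-phase promastigotes (2 × 10⁶/mL) were used, from a strain passaged in BALB/c mice. They were incubated with serial drug dilutions in phenol red-free RPMI 1640 with 10% FBS, 2 mM glutamine and antibiotics, pH ~7.2, at 25 °C for 24, 48 or 72 h. MTT (0.5 mg/mL) was then added for 4 h at 37 °C. Cells were pelleted and dissolved in DMSO, with absorbance read at 492 nm. Controls received medium plus DMSO. At least two independent experiments were run in triplicate. IC50 came from linear regression, as mean ± SD.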
For orientation: Tetrazolium dyes change colour on reduction, which living cells bring about.

Data set [2] has as its system Leishmania major. The data set is described as follows: Antileishmanial activity against promastigotes form of Leishmania major MRHO/IR/75/ER after 48 hrs by MTT assay. In kind it is functional, organism-based. Put shortly: as §1
Data set [3] relates to Leishmania major. The data set is described as follows: Antileishmanial activity against promastigotes form of Leishmania major MRHO/IR/75/ER after 72 hrs by MTT assay. In kind it is functional, organism-based. Put shortly: as §1
Data set [4] is described as follows: Cytotoxicity against mouse peritoneal macrophages after 24 hrs by MTT assay. In kind it is cell-based, Peritoneal macrophage cell. The method in brief:
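Peritoneal macrophages were seeded at 2 × 10⁵ cells/well and allowed to adhere. Medium was then replaced with a range of compound concentrations for 24 h at 37 °C in humidified 5% CO₂. Viability was read by MTT colorimetry. Two independent experiments were run in triplicate, and CC50 was obtained by linear regression.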

A short description of data set [5]: Selectivity index, ratio of CC50 for mouse peritoneal macrophages to IC50 for promastigotes form of Leishmania major MRHO/IR/75/ER after 24 hrs by MTT assay. In kind it is functional.
Data set [6] has as its system Leishmania major. Description: Antileishmanial activity against amastigotes form of Leishmania major MRHO/IR/75/ER infected in mouse peritoneal macrophage assessed as decrease in number of amastigotes per macrophage after 24 hrs. In kind it is functional, organism-based. The method in brief:
(§2)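 Mouse peritoneal macrophages (1 × 10⁶/well) were grown on glass coverslips in RPMI 1640 with 10% heat-inactivated FBS, 2 mM glutamine, penicillin and streptomycin. Non-adherent cells were washed off after 1 h. Stationary-phase promastigotes (2 × 10⁶/well, 3 per macrophage) were added for 2 h at 37 °C under CO₂. Free parasites were washed away, then drug medium was added for 24 h. Cells were methanol-fixed and Giemsa-stained, with 100 cells counted per well. Infectivity index = % infected macrophages × mean parasites per infected cell. Two experiment sets were run.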

For data set [7], the system named is Leishmania major. Description: Antileishmanial activity against amastigotes form of Leishmania major MRHO/IR/75/ER infected in mouse peritoneal macrophage assessed as decrease in macrophage infectivity after 24 hrs. In kind it is functional, organism-based. The method in brief: as §2
Data set [8] concerns Leishmania major. The data set is described as follows: Antileishmanial activity against amastigotes form of Leishmania major MRHO/IR/75/ER infected in mouse peritoneal macrophage assessed as decrease in infectivity index after 24 hrs. In kind it is functional, organism-based. The method in brief: as §2

Take `CCC(C)NC(=N)c1ccc(N2CCN(c3nnc(-c4ccc([N+](=O)[O-])o4)s3)CC2)cc1.Cl` (centres undefined): the 50% inhibitory concentration (IC50) (in general, the concentration that inhibits the measured activity by half) in the data set with Leishmania major [1] is 33 µM; with Leishmania major [2], 18 µM; with Leishmania major [3], 13 µM. Further, the 50% cytotoxic concentration (CC50) (usually the concentration giving 50% cytotoxicity) at 24 h in data set [4] was determined as 770 µM. Further, the “Ratio CC50/IC50” value in data set [5] stood at 23.33. The outcome in the data set on Leishmania major [6], in the data set with Leishmania major [7] and with Leishmania major [8] was Active.
For `N#Cc1ccc(N2CCN(c3nnc(-c4ccc([N+](=O)[O-])o4)s3)CC2)cc1`, the IC50 stood at 104 µM with Leishmania major [1], 86 µM in the data set with Leishmania major [2] and 32 µM with Leishmania major [3]. In addition, the CC50 at 24 h in data set [4] worked out at 159 µM. For the same compound, the “Ratio CC50/IC50” value in data set [5] is recorded as 1.53. For the same compound, the outcome in the data set with Leishmania major [6], with Leishmania major [7] and in the data set on Leishmania major [8] was Active.
The compound `O=[N+]([O-])c1ccc(-c2nnc(N3CCN(c4ccc(C5=NCCN5)cc4)CC3)s2)o1` gave a concentration for half-maximal inhibition (IC50) in the data set with Leishmania major [1] of more than 200 µM.
Consider `Cl.N=C(N)c1ccc(N2CCN(c3nnc(-c4ccc([N+](=O)[O-])o4)s3)CC2)cc1`, for which the half-maximal inhibitory concentration (IC50) is 111 µM with Leishmania major [1], 111 µM in the data set on Leishmania major [2] and 26 µM with Leishmania major [3]. Further, the CC50 at 24 h in data set [4] was determined as 342 µM. Besides, the “Ratio CC50/IC50” value in data set [5] came to 3.08.
With `COc1ccc(CNC(=N)c2ccc(N3CCN(c4nnc(-c5ccc([N+](=O)[O-])o5)s4)CC3)cc2)cc1.Cl`, the half-inhibitory concentration (IC50) came to 80 µM in the data set with Leishmania major [1], 76 µM in the data set on Leishmania major [2] and 2 µM with Leishmania major [3]. Half-maximal cytotoxicity in data set [4] (CC50 at 24 h) was put at 69 µM. In addition, the “Ratio CC50/IC50” value in data set [5] was 0.86. In addition, the result with Leishmania major [6], in the data set with Leishmania major [7] and in the data set on Leishmania major [8] was Active.
As for `CNC(=N)c1ccc(N2CCN(c3nnc(-c4ccc([N+](=O)[O-])o4)s3)CC2)cc1.Cl`, the half-maximal inhibitory concentration (IC50) with Leishmania major [1] was determined as 23 µM; in the data set with Leishmania major [2], 22 µM; with Leishmania major [3], 21 µM. The compound also displayed a half-maximal cytotoxic concentration (CC50) at 24 h in data set [4] of 223 µM. For the same compound, in data set [5], the “Ratio CC50/IC50” value was found to be 9.69. Moreover, the result in the data set with Leishmania major [6], with Leishmania major [7] and in the data set with Leishmania major [8] was Active.
`CCOC(=N)c1ccc(N2CCN(c3nnc(-c4ccc([N+](=O)[O-])o4)s3)CC2)cc1`: the results for the IC50 in the data set on Leishmania major [1], with Leishmania major [2] and with Leishmania major [3] were 48 µM, 46 µM and 26 µM, respectively. The outcome in the data set on Leishmania major [6], in the data set on Leishmania major [7] and in the data set on Leishmania major [8] was Active.
Take `CCCNC(=N)c1ccc(N2CCN(c3nnc(-c4ccc([N+](=O)[O-])o4)s3)CC2)cc1.Cl`: the half-maximal inhibitory concentration (IC50) was determined as 10 µM in the data set with Leishmania major [1], 5 µM with Leishmania major [2] and 0.08 µM in the data set with Leishmania major [3]. The same compound had a CC50 at 24 h in data set [4] of 785 µM. The “Ratio CC50/IC50” value in data set [5] was 78.5. The outcome in the data set on Leishmania major [6], in the data set with Leishmania major [7] and in the data set with Leishmania major [8] was Active.
Turning to `O=[N+]([O-])c1ccc(-c2nnc(N3CCN(c4ccc(C5=NCCCN5)cc4)CC3)s2)o1`, the concentration for half-maximal inhibition (IC50) in the data set on Leishmania major [1] is more than 200 µM.
With `CCNC(=N)c1ccc(N2CCN(c3nnc(-c4ccc([N+](=O)[O-])o4)s3)CC2)cc1.Cl`, the IC50 in the data set with Leishmania major [1] was found to be 33 µM; in the data set on Leishmania major [2], 26 µM; in the data set with Leishmania major [3] it was 16 µM. Moreover, half-maximal cytotoxicity in data set [4] (CC50 at 24 h) was put at 337 µM. Further, the “Ratio CC50/IC50” value in data set [5] worked out at 10.21. Besides, the result in the data set on Leishmania major [6], with Leishmania major [7] and in the data set on Leishmania major [8] was Active.
Take `CCCCNC(=N)c1ccc(N2CCN(c3nnc(-c4ccc([N+](=O)[O-])o4)s3)CC2)cc1.Cl`: the half-maximal inhibitory concentration (IC50) is 11 µM in the data set on Leishmania major [1], 4 µM in the data set with Leishmania major [2] and 0.2 µM in the data set on Leishmania major [3]. Moreover, the cytotoxic concentration (CC50) at 24 h in data set [4] worked out at 123 µM. The “Ratio CC50/IC50” value in data set [5] was determined as 11.18.
For `Cl.N=C(c1ccc(N2CCN(c3nnc(-c4ccc([N+](=O)[O-])o4)s3)CC2)cc1)N1CCOCC1` the same measures were 93 µM, 88 µM, 4 µM, 55 µM and 0.59.
For the compound `Cl.N=C(NCC1CCCO1)c1ccc(N2CCN(c3nnc(-c4ccc([N+](=O)[O-])o4)s3)CC2)cc1` (centres undefined), the results for the IC50 with Leishmania major [1], in the data set on Leishmania major [2] and in the data set on Leishmania major [3] were 95 µM, 88 µM and 5 µM, respectively. In data set [4], this compound came in with a half-maximal cytotoxic concentration (CC50) at 24 h of 921 µM. Moreover, in data set [5], the “Ratio CC50/IC50” value came to 9.69.
For `Cl.N=C(NCc1ccccc1)c1ccc(N2CCN(c3nnc(-c4ccc([N+](=O)[O-])o4)s3)CC2)cc1`, the IC50 in the data set on Leishmania major [1] came out at 9 µM; in the data set with Leishmania major [2] it was 1.9 µM; in the data set on Leishmania major [3] it was 0.4 µM. The CC50 at 24 h in data set [4] was found to be 546 µM. Further, the “Ratio CC50/IC50” value in data set [5] was determined as 60.77. The outcome in the data set with Leishmania major [6], with Leishmania major [7] and in the data set with Leishmania major [8] was Active.
